Screens from PubChem.
Hits are enriched below; roughly 5.6% of the tested compounds scored in any of these assays.
aDG glyco up: increases alpha dystroglycan glycosylation; Pro5-aDG cells, alpha-DG glycosylation AlphaScreen (IIH6); 0% Pro5, 100% B10-LARGE cell signal; activation, % at 10 µM; 360,000 tested, 0.22% active;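 active means activation of at least 8% versus controls, or a plate z-score of at least 8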;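 further: Pro5 are CHO cells carrying HIG-tagged alpha-DG that lacks glycosylation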
CHOP inhibitor: inhibitors of CHOP induction in ER stress response; CHO-K1 CHOP-promoter luciferase, tunicamycin-induced, 15-18 h; inhibition, % at 10 µM; 220,000 tested, 3.8% active; AID 2732;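 active means compounds that reduced the stress-induced luciferase reporter signal by more than about 70% of percent inhibition, limit read from the data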;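 further: 0% = tunicamycin plus vehicle and 100% = wells without tunicamycin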
NR3A LBD binder: modulates the human NR3A ligand-binding domain; Tm shift relative to glycine control, % at 25 µM; 340,000 tested, 2.5% active; NR3A LBD differential scanning fluorimetry, Tm shift; 0% = protein alone, 100% = glycine-bound protein; AID 1259313;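 active means melting temperature shift of at least 10% of the positive control shift, at one fixed dose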
UPR CHOP act: activators of apoptotic arm of unfolded protein response (CHOP); CHO-CHOP luciferase reporter, UPR activation, luminescence; percent of tunicamycin response over DMSO baseline; activation, % at 10 µM; 330,000 tested, 0.34% active; AID 449763;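 active means at 10 µM dose, activation of 40% or more, normalized to positive control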;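 further: 100% = tunicamycin at 10 µg/mL and 0% = DMSO alone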
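Dosing – one dose, 10 µM in 0.5% DMSO · System – CHO-CHOP cells, stable luciferase reporter of PERK-eIF2a-CHOP signalling · Input – 500 cells/well · Control set – tunicamycin 10 µg/mL final as positive, DMSO-only wells as negative · Timing – 6 h compound treatment, 37 °C · Measure – % activation vs tunicamycin · Technique – luminescence read with Steady-Glo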
UPR XBP1 act: adaptive UPR (XBP1) activation; activation, % at 20 µM; CHO-XBP1 luciferase reporter, IRE1-XBP1 UPR activation, luminescence; percent of tunicamycin response, DMSO as zero; 330,000 tested, 0.33% active;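 active means versus positive control, 20 µM dose yields 30% or more activation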;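 further: 100% = tunicamycin at 10 µg/mL and 0% = DMSO only wells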
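Assay system: CHO-XBP1 luciferase reporter cells; Schedule: 6 h treatment, 37 °C; Detection: glow luminescence from Steady-Glo reagent; Benchmarks: high control tunicamycin 10 µg/mL final, low control DMSO vehicle only.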
MPTP inh: blocks calcium-induced mitochondrial swelling; AID 602449; inhibition, % at 10 µM; 360,000 tested, 1.4% active; isolated mouse mitochondria, Ca2+ swelling absorbance, 30 min;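 active means inhibition of 50% or more, scaled per plate between neutral and stimulator controls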;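 further: 0% = DMSO wells given calcium and 100% = 1 mM EGTA wells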
* hit, by the source's call; · = no result shown.

SMILES | aDG glyco up | CHOP inhibitor | NR3A LBD binder | UPR CHOP act | UPR XBP1 act | MPTP inh
CCOc1ccc2nc(SCC(=O)NC3CC3)sc2c1 | 0 | · | -2 | 2 | -1 | 0
COC(=O)c1ccccc1NC(=O)c1sc(N)nc1C | 0 | 8 | 0 | -3 | 11 | 1
CC(=O)OC1C(N2CCCCC2)c2c(ccc(/C=C/C(=O)N3CCCCC3)c2O)OC1(C)C (centres undefined) | 1 | 77* | 0 | 7 | 3 | 0
Cc1cc(C)cc(OCC(=O)Nc2ccc3c(c2)C(=O)c2ccccc2C3=O)c1 | 0 | -5 | 14* | 2 | -2 | 5
COc1ccc(NC(=O)NCCCN2CCc3ccccc3C2)cc1 | 0 | 32 | 0 | 0 | 1 | 0
COc1ccc(C)cc1NC(=O)Nc1ccncc1 | 0 | · | 0 | 2 | -3 | 0
CC1CN(CC(O)c2ccc(Br)cc2)CCO1 (centres undefined) | 0 | · | -1 | · | · | 2
COc1cccc(S(=O)(=O)NCc2ccc(C(=O)Nc3ccc(C)cc3)cc2)c1 | 1 | -28 | 17* | -1 | -6 | 0
COc1ccc(C(=O)OCC(=O)c2ccc3c(c2)NC(=O)CO3)cc1S(=O)(=O)N1CCOCC1 | 0 | · | -1 | 1 | -1 | -1
C/C(=N\NC(=O)CNc1cccc(C(F)(F)F)c1)c1ccc(Br)cc1 | 0 | 94* | 18* | 2 | 2 | 0
COc1cccc(S(=O)(=O)NCc2ccc(C(=O)Nc3ccc(Cl)c(Cl)c3)cc2)c1 | 2 | 9 | 25* | 7 | 2 | 2
O=S(=O)(c1ccc(Cl)cc1)N1CCN(C(=S)NCC2CCCO2)CC1 (centres undefined) | 0 | · | 11* | 0 | -2 | 0
CCCCN(Cc1ccccc1)c1ncnc2nc[nH]c12 | 0 | 75* | -2 | 5 | 0 | 1
COc1ccccc1-c1cn[nH]c1-c1ccc(OCc2ccc(F)cc2)cc1O | 0 | 12 | 7 | 0 | 0 | 8
CN(CC(=O)Nc1ccc(Cl)c(C(F)(F)F)c1)C(=O)c1ccccc1SCC(=O)N1CCCC1 | 0 | · | -1 | · | · | 0
COc1ccc(NS(=O)(=O)c2ccc(C)c(C(=O)NCCCN3CCCC3=O)c2)cc1 | 0 | · | 1 | -2 | 2 | 0
Cc1ccc(-n2c(SCC(=O)O)nc3sc4c(c3c2=O)CCCC4)cc1 | 0 | 5 | 0 | -2 | 0 | 0
Cn1c2ccccc2c(=O)c2cc(C#Cc3ccc(N)cc3)ccc21 | 0 | · | 5 | 0 | 3 | 0
CCN(CC)CCN(C(=O)c1ccc(S(=O)(=O)N(C)C2CCCCC2)cc1)c1nc2c(C)cccc2s1 | 0 | · | 1 | 2 | -2 | 1
CCOc1ccc(CCN2C(=S)N([C@@H](Cc3ccc(O)cc3)CN3CCCC3CN3C(=S)NC[C@@H]3Cc3ccc(O)cc3)C[C@@H]2CC(C)C)cc1 (some centres undefined) | 0 | · | 13* | · | · | 0
C=CCOc1ccc(C=CC(=O)c2c(O)c(OC)c(OC)c(OC)c2OC)cc1 | 0 | · | 2 | · | · | 1
CCCNC(=O)[C@H](Cc1c[nH]c2ccccc12)NC(=O)c1ccccc1Cl | 0 | -18 | 0 | 1 | 1 | 0
COC(=O)c1cc(NC(=O)CSc2nncn2C)cc(C(=O)OC)c1 | 0 | -4 | 11* | 0 | -2 | -2
COc1ccc(NC(=O)/C=C/c2c(Cl)nc3ccccn23)cc1 | 1 | 0 | 17* | 2 | 9 | 1
COc1ccc(CCN(Cc2cc3ccc(C)cc3n3nnnc23)C(C)=O)cc1OC | 0 | -7 | -2 | 2 | 1 | 1
CN1/C(=C\C=O)C(C)(C)c2ccccc21 | 0 | 12 | -2 | 2 | -2 | 1
S=c1[nH]nc(-c2ccncc2)n1/N=C/c1cn(-c2ccccc2)nc1-c1ccc(Cl)cc1 | 0 | 91* | 1 | 2 | 8 | 2
CCOC(=O)/C(=N\Nc1ccc(Cl)cc1)c1csc(Nc2ccccc2)n1 | 0 | -3 | 27* | 0 | 7 | 1
O=C(Nc1ncccc1Cl)C(Sc1ccccc1)c1ccccc1 (centres undefined) | 0 | 75* | 0 | -2 | 2 | 6
Cc1ccc2[nH]c(=O)c(C(c3nnnn3Cc3ccccc3)N3CCc4ccccc43)cc2c1 (centres undefined) | 0 | 70* | -9 | 1 | -3 | 4
